Active and inactive are the calls of the source. The calls are words filed in the database; no cut-off is given here.
Assays:
[1] = biological target: T1, Peroxisome proliferator-activated receptor alpha (Homo sapiens) (UniProt Q07869); test: Agonist activity at human PPARalpha ligand binding domain expressed in COS-1 cells co-transfected with Gal4 at 10 uM by luciferase reporter gene assay; format: cell-based
T1 sequence (whole entry): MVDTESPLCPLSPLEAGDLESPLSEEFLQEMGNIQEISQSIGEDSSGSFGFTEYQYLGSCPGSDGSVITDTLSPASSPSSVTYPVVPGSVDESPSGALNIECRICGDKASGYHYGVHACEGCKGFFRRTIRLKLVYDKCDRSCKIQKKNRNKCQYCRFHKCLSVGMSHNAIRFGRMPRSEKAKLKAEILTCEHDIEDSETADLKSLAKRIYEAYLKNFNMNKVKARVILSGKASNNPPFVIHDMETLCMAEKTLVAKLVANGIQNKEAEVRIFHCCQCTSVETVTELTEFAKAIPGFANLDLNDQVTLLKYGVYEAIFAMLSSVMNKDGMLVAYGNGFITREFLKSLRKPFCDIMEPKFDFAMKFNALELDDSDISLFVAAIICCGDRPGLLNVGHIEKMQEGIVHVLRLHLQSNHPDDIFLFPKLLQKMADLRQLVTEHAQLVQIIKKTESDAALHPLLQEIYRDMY
Outline: (§1)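 COS-1 cells in DMEM with 10% inactivated FBS, 37 °C, 5% CO2, plated 1 day before lipofectamine transfection. Per well: 320 ng (UAS)5-tk-LUC reporter, 640 ng empty pGL3 basic, 30 ng pSG5-GAL4-hPPAR (α, δ or γ). Compound 10 μM (DMSO negative control) added 5 h post-transfection. Cells kept 24 h, then lysed for luciferase read-out. Positive controls: EHA for PPARα, GW 501516 for PPARδ.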

[2] = biological target: T2, Peroxisome proliferator-activated receptor delta (Homo sapiens) (UniProt Q03181); test: Agonist activity at human PPARdelta ligand binding domain expressed in COS-1 cells co-transfected with Gal4 at 10 uM by luciferase reporter gene assay; format: cell-based
T2 sequence (whole entry): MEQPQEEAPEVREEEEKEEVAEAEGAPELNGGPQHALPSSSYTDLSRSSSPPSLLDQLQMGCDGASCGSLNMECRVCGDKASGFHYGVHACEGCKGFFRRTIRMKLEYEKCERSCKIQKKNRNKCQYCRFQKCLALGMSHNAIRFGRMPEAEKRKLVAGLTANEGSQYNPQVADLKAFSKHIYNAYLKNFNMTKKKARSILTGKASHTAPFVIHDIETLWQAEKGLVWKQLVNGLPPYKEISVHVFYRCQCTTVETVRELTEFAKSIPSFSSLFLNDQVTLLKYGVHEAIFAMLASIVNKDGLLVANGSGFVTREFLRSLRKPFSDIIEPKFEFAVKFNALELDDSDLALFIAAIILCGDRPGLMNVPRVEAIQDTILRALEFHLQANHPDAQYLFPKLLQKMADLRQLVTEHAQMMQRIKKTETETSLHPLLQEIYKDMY
Outline: as §1, with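 “read-out.” for “read-out. Positive controls: EHA for PPARα, GW 501516 for PPARδ.”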

[3] = biological target: T3, Peroxisome proliferator-activated receptor gamma (Homo sapiens) (UniProt P37231); test: Agonist activity at human PPARgamma ligand binding domain expressed in COS-1 cells co-transfected with Gal4 at 10 uM by luciferase reporter gene assay; format: cell-based; outline: as §1
T3 sequence (whole entry): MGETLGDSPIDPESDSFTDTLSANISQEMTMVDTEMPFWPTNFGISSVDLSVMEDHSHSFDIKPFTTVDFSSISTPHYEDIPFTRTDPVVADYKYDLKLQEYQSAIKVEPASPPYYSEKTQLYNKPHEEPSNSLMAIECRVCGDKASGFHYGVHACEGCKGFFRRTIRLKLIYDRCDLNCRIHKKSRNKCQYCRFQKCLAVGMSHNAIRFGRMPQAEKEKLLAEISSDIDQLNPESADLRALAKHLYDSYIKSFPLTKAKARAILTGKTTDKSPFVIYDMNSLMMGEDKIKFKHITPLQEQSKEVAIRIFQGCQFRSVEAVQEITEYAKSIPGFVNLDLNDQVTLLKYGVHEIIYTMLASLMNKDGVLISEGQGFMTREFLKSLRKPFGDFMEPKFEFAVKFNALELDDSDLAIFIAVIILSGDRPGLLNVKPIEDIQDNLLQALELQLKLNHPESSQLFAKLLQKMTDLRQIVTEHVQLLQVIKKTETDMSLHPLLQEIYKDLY

[4] = Induction of [14C]-oleic acid oxidation in human differentiated skeletal muscle cells assessed as accumulation of oxidized [14C]-oleic acid after 4 hrs by liquid scintillation counting; format: functional
Outline: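 Human skeletal muscle myoblasts grown to 70-80% confluence, then differentiated 7 days (DMEM 5.5 mM glucose, 2% FCS, 25 pM insulin). Compound at five concentrations from day 3 (96 h). [1-14C]oleic acid (1 μCi/mL, 100 μM) in DPBS with 10 mM HEPES and 1 mM L-carnitine, 4 h at 37 °C. Filter-trapped CO2 counted by scintillation, normalized to protein. EC50 by non-linear regression. GW 501516 positive control.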

| Activity [1] | Activity [2] | Activity [3] | EC50 [4] [nM] | Compound |
| --- | --- | --- | --- | --- |
| Active | Active | inactive | 0.85 | Cc1cc(SCc2cn(-c3ccc(C(F)(F)F)c(F)c3)nn2)ccc1OCC(=O)O |
| – | – | – | 0.07 | Cc1cc(SCc2sc(-c3ccc(C(F)(F)F)cc3)nc2C)ccc1OCC(=O)O [GW501516] |
| – | – | – | 1.4 | Cc1cc(SCc2cn(-c3ccc(OC(F)(F)F)c(F)c3)nn2)ccc1OCC(=O)O |
| Active | Active | inactive | 12 | Cc1cc(SCc2cn(-c3ccc(OC(F)(F)F)c(Cl)c3)nn2)ccc1OCC(=O)O |
| – | – | – | 10 | Cc1cc(SCc2cn(-c3ccc(OC(F)(F)F)cc3)nn2)ccc1OCC(=O)O |
| – | – | – | 1.8 | Cc1cc(SCc2cn(-c3ccc(C(F)(F)F)cc3)nn2)ccc1OCC(=O)O |

Reference: ChEMBL document CHEMBL1177869, “Synthesis and dual PPARalpha/delta agonist effects of 1,4-disubstituted 1,2,3-triazole analogues of GW 501516” (Eur J Med Chem, 2010)
